# Laboratory results from the M2OR odorant receptor database.
# Molecular target: T1, OR2W1 (Homo sapiens) (UniProt Q9Y3N9)
# T1 sequence (whole entry): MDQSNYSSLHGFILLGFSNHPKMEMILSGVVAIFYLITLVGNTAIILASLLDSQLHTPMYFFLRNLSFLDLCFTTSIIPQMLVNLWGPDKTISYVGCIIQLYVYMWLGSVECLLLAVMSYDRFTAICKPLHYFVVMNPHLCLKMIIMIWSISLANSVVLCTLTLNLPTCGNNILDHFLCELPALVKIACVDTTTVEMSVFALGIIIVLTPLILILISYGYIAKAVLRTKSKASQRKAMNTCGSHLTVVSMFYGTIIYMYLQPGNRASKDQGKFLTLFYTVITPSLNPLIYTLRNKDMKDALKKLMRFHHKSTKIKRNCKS
# Conditions: stereoisomer not certain
# Outline: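 Values were gathered from published papers (main text and supplementary material), with extra details requested from the original authors when needed, and checked for typos and inconsistencies. Each receptor–molecule pair is called responsive (active) if the original authors judged the measured signal statistically different from baseline, and non-responsive (inactive) otherwise. Assay methods varied by source, often transient mammalian cell-line luciferase assays. Recorded details include cell line, G-protein, co-transfected protein and tags.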
row,Structure (SMILES),odorant receptor agonist call
1,C=CC(=O)CCCCC,active
2,CC1=CCC(C(C)(C)S)CC1 (stereo unspecified),active
3,CC(=O)OCCC(C)C,active
4,CCCSSCCC,active
5,CC(C)(S)CCOC=O,active
6,C=CC(=C)CCC=C(C)C,active
7,CSCc1ccco1,active
8,COc1ccc(C)cc1O,inactive
9,CCCCCC=CC=O,active
10,CCCC(S)CCO (stereo unspecified),active
11,OCCCc1ccccc1,active
12,CCc1ccc(O)cc1,active
13,CCCCCc1ccccn1,active
14,CCOC(=O)CCSC,active
15,c1coc(CSSCc2ccco2)c1,active
16,CC(=O)OCCc1ccccc1,active
17,CC(S)c1ccccc1 (stereo unspecified),active
18,CCCCCC(C)O (stereo unspecified),active

row,Structure (SMILES),odorant receptor agonist call
1,CCCCCC(=O)CC,active
2,SCCc1ccccc1,active
3,CCc1cccc(O)c1,active
4,CCOC(=O)C(C)C,inactive
5,CCOC(=O)C(C)CC (stereo unspecified),active
6,CSSCc1ccco1,active
7,CC(=O)c1cnccn1,active
8,CC(=O)c1ccc(C)cc1,active
9,OCCc1ccccc1,active
10,CC(=O)OCC=Cc1ccccc1,active
11,CCCCCCOC(C)=O,active
12,CCCCCCCCC=CC=O,inactive
13,CSSc1ccoc1C,inactive
14,CCCCC1OC(=O)CC1C (stereo unspecified),active
15,CCCCCCCC(C)=O,active
16,CCOC(=O)c1ccccc1,active
17,CCCC(=O)OCC,active
18,CCCCCCC1CCC(=O)O1 (stereo unspecified),active
